What was measured:
Cholinesterase [1] = molecular target: T1, Cholinesterase (Homo sapiens, UniProt P06276); test: Inhibition of BuChE in human serum using butyrylthiocholineiodide as substrate pre-incubated for 10 mins followed by substrate addition and measured for 6 mins by DTNB reagent based Ellman's method; assay type: cell-free
How it was run: (§1)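 AChE from human erythrocytes at 0.25 U/ml in 20 mM HEPES pH 8 with 0.1% Triton X-100, or BuChE from human serum at 0.25 U/ml in 0.1% gelatine. Substrate ATCI or BTCI at […], DTNB […], in 0.1 M PBS pH 7.4. Enzyme and inhibitor (DMSO stock, five concentrations) preincubated 10 min, then substrate added; rate followed 6 min at 37 °C. Non-enzymatic blank subtracted. Triplicates; IC50 from log concentration–percent inhibition curves.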

Acetylcholinesterase [2] = molecular target: T2, Acetylcholinesterase (Homo sapiens, UniProt P22303); test: Inhibition of AChE in human erythrocytes using acetylthiocholineiodide as substrate pre-incubated for 10 mins followed by substrate addition and measured for 6 mins by DTNB reagent based Ellman's method; assay type: cell-based, Erythrocyte
T2 sequence (P22303 whole entry): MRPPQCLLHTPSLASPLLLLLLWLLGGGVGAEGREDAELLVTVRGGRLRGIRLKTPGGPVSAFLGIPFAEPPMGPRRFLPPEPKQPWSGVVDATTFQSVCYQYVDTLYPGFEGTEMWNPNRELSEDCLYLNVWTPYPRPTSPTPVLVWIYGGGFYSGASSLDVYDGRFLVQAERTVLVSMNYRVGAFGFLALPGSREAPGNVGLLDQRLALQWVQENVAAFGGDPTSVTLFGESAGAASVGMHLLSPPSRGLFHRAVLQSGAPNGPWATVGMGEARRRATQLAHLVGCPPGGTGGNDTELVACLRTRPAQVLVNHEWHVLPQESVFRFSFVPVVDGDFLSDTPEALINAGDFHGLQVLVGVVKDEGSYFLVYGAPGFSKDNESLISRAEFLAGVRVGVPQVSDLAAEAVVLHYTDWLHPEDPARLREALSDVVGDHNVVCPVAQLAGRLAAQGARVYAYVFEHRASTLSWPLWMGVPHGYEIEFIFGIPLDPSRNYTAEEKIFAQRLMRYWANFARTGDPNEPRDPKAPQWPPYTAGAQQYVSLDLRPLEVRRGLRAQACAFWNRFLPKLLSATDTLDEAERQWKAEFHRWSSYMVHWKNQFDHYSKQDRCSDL

Acetylcholinesterase [3] = molecular target: T2, Acetylcholinesterase; test: Inhibition of AChE (unknown origin) by DTNB reagent based Ellman's method
How it was run: as §1, with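 “Ellman assay with DTNB read at 412 nm. AChE” for “AChE”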

Cholinesterase [4] = molecular target: T1, Cholinesterase; test: Inhibition of BuChE (unknown origin) by DTNB reagent based Ellman's method
How it was run: as §1, with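 “Ellman assay with DTNB read at 412 nm. AChE” for “AChE”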

[5] = Neuroprotective activity in human MC65 cells cultured in TC-deficient medium assessed as inhibition of TC-deficiency induced oxidative stress by measuring increase in cell viability at 60 to 80 uM measured after 12 hrs by MTT assay relative to cells cultured in tetracycline containing medium; assay type: functional; conditions: dose 60-80 µM
How it was run: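 MC65 cells grown in MEM, PBS-washed and resuspended in MEM, then seeded at 5×10⁴ cells/well with or without TC. Compounds (80–1 μM) added to TC-free wells and incubated 12 h at 37 °C. MTT (5 mg/ml) added for a further 4 h; formazan dissolved in DMSO:H₂O 1:1 and read at 570 nm. Viability expressed as % of +TC control. Triplicate wells, three runs.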

Acetylcholinesterase [6] = molecular target: T2, Acetylcholinesterase; test: Non-competitive inhibition of AChE in human erythrocytes measured at 2 mins interval for 10 mins by Dixon plot analysis; assay type: cell-based, Erythrocyte
How it was run: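 Human AChE kinetics in the Ellman DTNB assay. Inhibitor at 25, 50 and 100 nM, each with six ATCI concentrations, against an inhibitor-free series. Activity read every 2 min over 10 min. Km and Vmax from Michaelis–Menten non-linear regression; mechanism from Lineweaver–Burk plots; Ki from Dixon plot over four inhibitor concentrations and from slope/intercept replots. Triplicate.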

[7] = Permeability of the compound measured after 16 hrs by PAMPA-BBB assay

T1 sequence (P06276 whole entry): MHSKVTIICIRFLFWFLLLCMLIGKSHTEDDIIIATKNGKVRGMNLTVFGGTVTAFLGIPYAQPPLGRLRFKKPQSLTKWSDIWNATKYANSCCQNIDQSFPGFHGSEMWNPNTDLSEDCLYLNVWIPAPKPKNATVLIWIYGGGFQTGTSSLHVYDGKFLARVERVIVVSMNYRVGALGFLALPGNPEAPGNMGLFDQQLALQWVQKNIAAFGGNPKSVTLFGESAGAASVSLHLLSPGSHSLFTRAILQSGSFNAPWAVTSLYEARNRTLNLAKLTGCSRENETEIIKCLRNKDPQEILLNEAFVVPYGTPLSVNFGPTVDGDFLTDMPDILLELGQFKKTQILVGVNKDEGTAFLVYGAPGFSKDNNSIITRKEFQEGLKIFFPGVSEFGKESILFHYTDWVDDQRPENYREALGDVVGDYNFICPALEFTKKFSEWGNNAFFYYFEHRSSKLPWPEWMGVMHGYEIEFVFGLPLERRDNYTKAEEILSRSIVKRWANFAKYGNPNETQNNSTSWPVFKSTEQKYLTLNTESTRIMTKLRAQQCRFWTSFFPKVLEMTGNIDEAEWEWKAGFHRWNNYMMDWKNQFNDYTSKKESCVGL

SMILES | IC50 (Cholinesterase [1]) | IC50 (Acetylcholinesterase [2]) | further results
CCOC(=O)c1c(C)nc(N2CCN(S(=O)(=O)c3ccc(NC(C)=O)cc3)CC2)nc1-c1ccc(OC)cc1 | > 200 nM | 132 nM | –
CCOC(=O)c1c(C)nc(N2CCN(S(=O)(=O)c3ccc(N)c(Cl)c3)CC2)nc1-c1ccc(OC)cc1 | 178 nM | 77.9 nM | –
CCOC(=O)c1c(C)nc(N2CCN(S(=O)(=O)c3ccc(N)c(OC)c3)CC2)nc1-c1ccc(OC)c(OC)c1 | > 200 nM | 85.6 nM | –
CCOC(=O)c1c(C)nc(N2CCN(S(=O)(=O)c3ccc(NC(C)=O)c(Cl)c3)CC2)nc1-c1ccccc1 | 156 nM | 144 nM | –
CCOC(=O)c1c(C)nc(N2CCN(S(=O)(=O)c3ccc(N)cc3)CC2)nc1-c1ccc(OC)c(OC)c1 | > 200 nM | 68 nM | –
CCOC(=O)c1c(C)nc(N2CCN(S(=O)(=O)c3ccc(NC(C)=O)c(F)c3)CC2)nc1-c1ccc(OC)c(OC)c1 | 186 nM | 76.5 nM | –
CCOC(=O)c1c(C)nc(N2CCN(S(=O)(=O)c3ccc(NC(C)=O)c(F)c3)CC2)nc1-c1ccccc1 | 194 nM | 97.4 nM | –
CCOC(=O)c1c(C)nc(N2CCN(S(=O)(=O)c3ccc(N)cc3)CC2)nc1-c1ccccc1 | > 200 nM | > 200 nM | –
CCOC(=O)c1c(C)nc(N2CCN(S(=O)(=O)c3ccc(NC(C)=O)c(OC)c3)CC2)nc1-c1ccc(OC)cc1 | 194 nM | 79.3 nM | –
CCOC(=O)c1c(C)nc(N2CCN(S(=O)(=O)c3ccc(N)c(F)c3)CC2)nc1-c1ccccc1 | > 200 nM | > 200 nM | –
CCOC(=O)c1c(C)nc(N2CCN(S(=O)(=O)c3ccc(NC(C)=O)cc3)CC2)nc1-c1ccccc1 | > 200 nM | 118 nM | –
CCOC(=O)c1c(C)nc(N2CCN(S(=O)(=O)c3ccc(N)cc3)CC2)nc1-c1ccc(OC)cc1 | 192 nM | 71.9 nM | –
CCOC(=O)c1c(C)nc(N2CCN(S(=O)(=O)c3ccc(N)c(OC)c3)CC2)nc1-c1ccccc1 | 184 nM | 84.6 nM | –
CCOC(=O)c1c(C)nc(N2CCN(S(=O)(=O)c3ccc(NC(C)=O)cc3)CC2)nc1-c1ccc(OC)c(OC)c1 | 167 nM | 88.8 nM | –
CCOC(=O)c1c(C)nc(N2CCN(S(=O)(=O)c3ccc(NC(C)=O)c(OC)c3)CC2)nc1-c1ccccc1 | 184 nM | 79 nM | –
CCc1ccc(NC(=O)COc2c(Cl)cc(Cl)cc2S(=O)(=O)N2CCN(C(=O)c3ccco3)CC2)cc1 | – | – | IC50 (Acetylcholinesterase [3]): 5540 nM; IC50 (Cholinesterase [4]): 9150 nM
CCOC(=O)c1c(C)nc(N2CCN(S(=O)(=O)c3ccc(N)c(F)c3)CC2)nc1-c1ccc(OC)cc1 | 157 nM | 101 nM | –
CCOC(=O)c1c(C)nc(N2CCN(S(=O)(=O)c3ccc(NC(C)=O)c(Cl)c3)CC2)nc1-c1ccc(OC)cc1 | > 200 nM | 87.6 nM | –
CCOC(=O)c1c(C)nc(N2CCN(S(=O)(=O)c3ccc(NC(C)=O)c(OC)c3)CC2)nc1-c1ccc(OC)c(OC)c1 | > 200 nM | 79.2 nM | –
CCOC(=O)c1c(C)nc(N2CCN(S(=O)(=O)c3ccc(NC(C)=O)c(Cl)c3)CC2)nc1-c1ccc(OC)c(OC)c1 | 159 nM | 47.3 nM | Activity [5]: 99.41%; Ki (Acetylcholinesterase [6]): 8 nM; Papp at 16 h [7]: 24.3 ×10⁻⁶ cm/s
CCOC(=O)c1c(C)nc(N2CCN(S(=O)(=O)c3ccc(N)c(F)c3)CC2)nc1-c1ccc(OC)c(OC)c1 | 177 nM | 66.1 nM | –
CCOC(=O)c1c(C)nc(N2CCN(S(=O)(=O)c3ccc(N)c(OC)c3)CC2)nc1-c1ccc(OC)cc1 | 187 nM | 68.5 nM | –
CCOC(=O)c1c(C)nc(N2CCN(S(=O)(=O)c3ccc(NC(C)=O)c(F)c3)CC2)nc1-c1ccc(OC)cc1 | 168 nM | 91.9 nM | –
CCOC(=O)c1c(C)nc(N2CCN(S(=O)(=O)c3ccc(N)c(Cl)c3)CC2)nc1-c1ccc(OC)c(OC)c1 | 153 nM | 51.4 nM | Papp at 16 h [7]: 23.7 ×10⁻⁶ cm/s
CCOC(=O)c1c(C)nc(N2CCN(S(=O)(=O)c3ccc(N)c(Cl)c3)CC2)nc1-c1ccccc1 | 137 nM | 79.1 nM | –
